Measured values taken from ChEMBL document CHEMBL2417509, “Synthesis and biological evaluation of prodigiosene conjugates of porphyrin, estrone and 4-hydroxytamoxifen” (2013).
The source made the active and inactive calls. No cut-off for these calls is given here.

How the values were obtained:
Format in all cases: functional
[1] = test system: DU-145; assay: Cytotoxicity against human DU145 cells after 2 days by sulforhodamine B assay; conditions: DU-145, 48 h
In short: (§1)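 NCI60 multi-dose screen, 59 human tumour lines available. Cells exposed to compound across a 5-log mol/L concentration range for 2 days, then fixed and stained with sulphorhodamine B, optical density read. Growth inhibition calculated against time-zero control and untreated cells. GI50 derived from the dose series, average of two replicates.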

[2] = test system: CAKI-1; assay: Cytotoxicity against human CAKI-1 cells after 2 days by sulforhodamine B assay; conditions: CAKI-1, 48 h; in short: as §1
[3] = test system: SK-MEL-2; assay: Cytotoxicity against human SK-MEL-2 cells after 2 days by sulforhodamine B assay; conditions: SK-MEL-2, 48 h; in short: as §1
[4] = test system: HOP-62; assay: Cytotoxicity against human HOP62 cells after 2 days by sulforhodamine B assay; conditions: HOP-62, 48 h; in short: as §1
[5] = test system: OVCAR-5; assay: Cytotoxicity against human OVCAR5 cells after 2 days by sulforhodamine B assay; conditions: OVCAR-5, 48 h; in short: as §1
[6] = test system: SN12C; assay: Cytotoxicity against human SN12C cells after 2 days by sulforhodamine B assay; conditions: 48 h; in short: as §1
[7] = Cytotoxicity against human Hs578T cells after 2 days by sulforhodamine B assay; conditions: Hs-578T, 48 h; in short: as §1
[8] = test system: OVCAR-4; assay: Cytotoxicity against human OVCAR4 cells after 2 days by sulforhodamine B assay; in short: as §1
[9] = test system: PC-3; assay: Cytotoxicity against human PC3 cells after 2 days by sulforhodamine B assay; conditions: PC-3, 48 h; in short: as §1
[10] = test system: OVCAR-8; assay: Cytotoxicity against human OVCAR8 cells after 2 days by sulforhodamine B assay; conditions: OVCAR-8, 48 h; in short: as §1
[11] = test system: KM12; assay: Cytotoxicity against human KM12 cells after 2 days by sulforhodamine B assay; conditions: KM12, 48 h; in short: as §1
[12] = test system: SF-295; assay: Cytotoxicity against human SF295 cells after 2 days by sulforhodamine B assay; conditions: SF-295, 48 h; in short: as §1
[13] = test system: HCT-116; assay: Cytotoxicity against human HCT116 cells after 2 days by sulforhodamine B assay; conditions: HCT-116, 48 h; in short: as §1
[14] = test system: ACHN; assay: Cytotoxicity against human ACHN cells after 2 days by sulforhodamine B assay; conditions: 48 h; in short: as §1
[15] = test system: COLO 205; assay: Cytotoxicity against human COLO205 cells after 2 days by sulforhodamine B assay; conditions: COLO 205, 48 h; in short: as §1
[16] = test system: TK-10; assay: Cytotoxicity against human TK10 cells after 2 days by sulforhodamine B assay; conditions: TK-10, 48 h
In short: (§2)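 NCI DTP NCI60 multi-dose screen (59 human tumour lines available). Cells exposed to compound over a 5-log mol/L concentration range for 2 days, then fixed and stained with sulphorhodamine B, with optical density read. Growth inhibition calculated relative to time-zero cells and untreated cells, giving GI50 (half-maximal growth inhibition concentration). Average of two replicates.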

[17] = test system: UO-31; assay: Cytotoxicity against human UO31 cells after 2 days by sulforhodamine B assay; conditions: UO-31, 48 h; in short: as §2
[18] = test system: A549; assay: Cytotoxicity against human A549/ATCC cells after 2 days by sulforhodamine B assay; conditions: A549, 48 h; in short: as §1
[19] = test system: SW-620; assay: Cytotoxicity against human SW620 cells after 2 days by sulforhodamine B assay; conditions: SW-620, 48 h; in short: as §2
[20] = test system: Malme-3M; assay: Cytotoxicity against human MALME-3M cells after 2 days by sulforhodamine B assay; conditions: 48 h; in short: as §1
[21] = test system: NCI-H226; assay: Cytotoxicity against human NCI-H226 cells after 2 days by sulforhodamine B assay; conditions: NCI-H226, 48 h; in short: as §1
[22] = test system: NCI-H460; assay: Cytotoxicity against human NCI-H460 cells after 2 days by sulforhodamine B assay; conditions: NCI-H460, 48 h; in short: as §1
[23] = test system: CCRF-CEM; assay: Cytotoxicity against human CCRF-CEM cells after 2 days by sulforhodamine B assay; conditions: 48 h; in short: as §1
[24] = test system: OVCAR-3; assay: Cytotoxicity against human OVCAR3 cells after 2 days by sulforhodamine B assay; conditions: OVCAR-3, 48 h; in short: as §1
[25] = test system: K562; assay: Cytotoxicity against human K562 cells after 2 days by sulforhodamine B assay; conditions: K562, 48 h; in short: as §1
[26] = test system: SF-539; assay: Cytotoxicity against human SF539 cells after 2 days by sulforhodamine B assay; conditions: SF-539, 48 h; in short: as §1
[27] = test system: SR; assay: Cytotoxicity against human SR cells after 2 days by sulforhodamine B assay; conditions: 48 h; in short: as §2
[28] = test system: HCT-15; assay: Cytotoxicity against human HCT15 cells after 2 days by sulforhodamine B assay; conditions: HCT-15, 48 h; in short: as §1
[29] = test system: UACC-257; assay: Cytotoxicity against human UACC257 cells after 2 days by sulforhodamine B assay; conditions: UACC-257, 48 h; in short: as §2
[30] = test system: MCF7; assay: Cytotoxicity against human MCF7 cells after 2 days by sulforhodamine B assay; conditions: MCF7, 48 h; in short: as §1
[31] = test system: MDA-MB-435; assay: Cytotoxicity against human MDA-MB-435 cells after 2 days by sulforhodamine B assay; conditions: MDA-MB-435, 48 h; in short: as §1
[32] = read-out: LC50 (the source's name)

## CC/C(=C(/c1ccc(OCCN(C)C)cc1)c1ccc(OC(=O)CCCCCCCCC(=O)C2=C(C)/C(=C/c3[nH]c(-c4ccc[nH]4)cc3OC)N=C2C)cc1)c1ccccc1
[1]
  GI50: 8.13 µM
  LC50 (concentration killing 50% of starting cells): > 100 µM
  TGI: > 100 µM
[2]
  GI50: 6.92 µM
  LC50 (concentration killing 50% of the cells present at time zero): > 100 µM
  TGI: > 100 µM
[3]
  GI50: 30.9 µM
  LC50: > 100 µM
  TGI: > 100 µM
[4]
  GI50: 16.9 µM
  TGI: > 100 µM
[4]; [32]
  CC50: > 100 µM
[5]
  GI50: > 100 µM
  LC50: > 100 µM
  TGI: > 100 µM
[6]
  GI50: 7.59 µM
  TGI: > 100 µM
[6]; [32]
  CC50: > 100 µM
[7]
  GI50: 4.79 µM
  TGI: 85.1 µM
[7]; [32]
  CC50: > 100 µM
[8]
  Activity: inactive
[8]; OVCAR-4, 48 h
  LC50 (concentration killing 50% of cells): > 100 µM
  TGI: > 100 µM
[9]
  GI50: 5.89 µM
  LC50 (concentration killing 50% of cells): > 100 µM
  TGI: > 100 µM
[10]
  GI50: 9.12 µM
  LC50: > 100 µM
  TGI: > 100 µM
[11]
  GI50: 5.25 µM
  LC50: > 100 µM
  TGI: > 100 µM
[12]
  GI50: 10.7 µM
  LC50: > 100 µM
  TGI: 61.7 µM
[13]
  GI50: 3.39 µM
  LC50 (concentration killing 50% of cells vs time zero): > 100 µM
  TGI: 21.9 µM
[14]
  GI50: 7.76 µM
  LC50 (concentration killing 50% of cells): > 100 µM
  TGI: > 100 µM
[15]
  GI50: 8.13 µM
  LC50 (concentration killing 50% of cells): > 100 µM
  TGI: 77.6 µM
[16]
  GI50: 20.9 µM
  LC50: > 100 µM
  TGI: > 100 µM
[17]
  GI50: 4.47 µM
  LC50: > 100 µM
  TGI: > 100 µM
[18]
  GI50: 4.17 µM
  LC50 (concentration giving 50% net cell kill): > 100 µM
  TGI: > 100 µM
[19]
  GI50: 3.72 µM
  LC50 (concentration killing 50% of cells): 56.2 µM
  TGI: 14.1 µM
[20]
  GI50: 40.7 µM
  LC50: > 100 µM
  TGI: > 100 µM
[21]
  GI50: > 100 µM
  LC50: > 100 µM
  TGI: > 100 µM
[22]
  GI50: 4.27 µM
  LC50: > 100 µM
  TGI: > 100 µM
[23]
  GI50: 0.76 µM
  TGI: > 100 µM
[23]; [32]
  CC50: > 100 µM
[24]
  GI50: 11 µM
  LC50: > 100 µM
  TGI: > 100 µM
[25]
  GI50: 4.57 µM
  LC50 (concentration killing 50% of cells): > 100 µM
  TGI: > 100 µM
[26]
  GI50: 12 µM
  LC50: > 100 µM
  TGI: 50.1 µM
[27]
  GI50: 4.07 µM
  LC50 (concentration giving 50% net cell kill): > 100 µM
  TGI: > 100 µM
[28]
  GI50: 5.13 µM
  LC50: > 100 µM
  TGI: 97.7 µM
[29]
  GI50: 63.1 µM
  TGI: > 100 µM
[29]; [32]
  CC50: > 100 µM
[30]
  GI50: 0.16 µM
  LC50 (concentration giving 50% net cell kill): > 100 µM
  TGI: 11 µM
[31]
  GI50: 4.57 µM
  TGI: > 100 µM
[31]; [32]
  CC50: > 100 µM
